Assay results taken from ChEMBL document CHEMBL1137359, “Potent and orally bioavailable 8-bicyclo[2.2.2]octylxanthines as adenosine A1 receptor antagonists” (J Med Chem, 2006).
Converted amounts (≈) assume the structure as drawn.

Tests used:
Adenosine receptor A1 [1] = target: T1, Adenosine receptor A1 (Homo sapiens, UniProt P30542); experiment: Displacement of [125I]ABA from human adenosine A1 receptor expressed in CHOK1 cells; format: cell-based, CHO-K1
T1 sequence (P30542 whole entry): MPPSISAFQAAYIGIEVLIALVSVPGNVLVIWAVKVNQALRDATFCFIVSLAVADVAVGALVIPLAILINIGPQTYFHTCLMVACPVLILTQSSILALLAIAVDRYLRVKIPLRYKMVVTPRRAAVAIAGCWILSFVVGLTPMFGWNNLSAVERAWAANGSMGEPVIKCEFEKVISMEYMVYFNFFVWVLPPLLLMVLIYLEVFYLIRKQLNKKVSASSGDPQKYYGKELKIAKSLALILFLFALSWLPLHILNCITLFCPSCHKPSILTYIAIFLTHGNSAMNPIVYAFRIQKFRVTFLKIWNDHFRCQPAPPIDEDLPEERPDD
Outline: (§1)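 Membranes from stably transfected CHO-K1 (hA1) or HEK (hA2A, hA2B, hA3) cells, 2 h at room temperature in 50 mM HEPES pH 7.4, 1 mM EDTA, 5 mM MgCl2, 1 U/mL adenosine deaminase. 5% DMSO final except hA3. Full curves 10^-11–10^-5 M, seven concentrations, four determinations each. Filtration, γ-counting, Ki derived.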

[2] = target: T2, Adenosine receptor A3 (Homo sapiens) (UniProt P0DMS8); experiment: Displacement of [125I]ABA from human adenosine A3 receptor expressed in HEK cells relative to control; format: cell-based; design: concentration or dose not given beside the values; conditions: HEK293
T2 sequence (whole entry): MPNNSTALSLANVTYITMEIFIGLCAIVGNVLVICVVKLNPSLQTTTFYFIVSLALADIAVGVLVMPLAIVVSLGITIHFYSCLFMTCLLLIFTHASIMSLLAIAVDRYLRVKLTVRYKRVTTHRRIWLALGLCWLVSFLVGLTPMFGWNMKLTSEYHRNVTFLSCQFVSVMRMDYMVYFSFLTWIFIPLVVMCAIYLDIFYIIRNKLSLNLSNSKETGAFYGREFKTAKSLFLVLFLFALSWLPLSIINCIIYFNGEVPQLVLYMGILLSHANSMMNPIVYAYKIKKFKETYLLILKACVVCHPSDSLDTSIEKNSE
Outline: (§2)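 Single-point screen at 1 µM antagonist, run in duplicate, on transfected-cell membranes: CHO-K1 (hA1), HEK (hA2A, hA2B, hA3). 2 h at room temperature in 50 mM HEPES pH 7.4, 1 mM EDTA, 5 mM MgCl2, 1 U/mL adenosine deaminase; 5% DMSO except hA3. Nonspecific binding with 50 µM XAC, or 10 µM BW-1433 for hA3. Result is % radioligand bound relative to control.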

Adenosine receptor A2a [3] = target: T3, Adenosine receptor A2a (Homo sapiens, UniProt P29274); experiment: Displacement of [125I]ZM-241385 from human adenosine A2A receptor expressed in HEK cells; format: cell-based, HEK293; outline: as §1
[4] = target: Adenosine receptors; A1 & A2a (Homo sapiens) (UniProt P30542+P29274); experiment: Selectivity for human adenosine A1 receptor over human adenosine A2A receptor; format: protein assay
[5] = target: T4, Adenosine receptor A2b (Homo sapiens) (UniProt P29275); experiment: Displacement of [125I]3-(4-aminobenzyl)-8-phenyloxyacetate-1-propyl-xanthine from human adenosine A2B receptor expressed in HEK cells relative to control; format: cell-based; design: concentration or dose not given beside the values; conditions: HEK293; outline: as §2
T4 sequence (whole entry): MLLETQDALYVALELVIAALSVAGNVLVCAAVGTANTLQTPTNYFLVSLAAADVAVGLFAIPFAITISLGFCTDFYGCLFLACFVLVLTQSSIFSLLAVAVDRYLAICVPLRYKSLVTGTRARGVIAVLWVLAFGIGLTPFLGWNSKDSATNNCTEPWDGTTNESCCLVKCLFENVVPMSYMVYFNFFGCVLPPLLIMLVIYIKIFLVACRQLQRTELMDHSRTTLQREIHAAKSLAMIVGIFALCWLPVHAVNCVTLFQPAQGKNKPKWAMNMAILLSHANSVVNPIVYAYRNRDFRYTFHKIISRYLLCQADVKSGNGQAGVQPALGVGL

Adenosine receptor A2a [6] = target: T3, Adenosine receptor A2a; experiment: Displacement of [125I]ZM-241385 from human adenosine A2A receptor expressed in HEK cells relative to control; format: cell-based; design: concentration or dose not given beside the values; conditions: HEK293; outline: as §2
[7] = target: T5, Adenosine receptor A1 (Homo sapiens) (UniProt P30542); experiment: Displacement of [125I]ABA from human adenosine A1 receptor expressed in CHOK1 cells relative to control; format: cell-based; design: concentration or dose not given beside the values; conditions: CHO-K1; outline: as §2
T5 sequence (whole entry): T1 sequence (P30542 whole entry)

[8] = Aqueous solubility of the compound; format: physicochemical; conditions: water
Outline: (§3)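 Solubility of each compound measured in sterile water for injection, 0.9% saline, 5% dextrose in water, ethanol and octanol; values in mg/mL from duplicate determinations per solvent, individual values varying <5%.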

[9] = Solubility in ethanol; format: physicochemical; outline: as §3
Adenosine receptor A2a [10] = target: Adenosine receptor A2a (Rattus norvegicus, UniProt P30543); experiment: Displacement of [3H]ZM-241385 from rat brain striatum adenosine A2A receptor
Outline: (§4)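 Crude membranes (10-20 µg protein) from rat brain cortex (A1, 2 nM 3H-CPX) or striatum (A2A, 0.5-1.2 nM 3H-ZM241385) incubated 90 min at room temperature in 50 mM Tris-HCl pH 7.4 with 2 U/mL adenosine deaminase. Stopped with ice-cold buffer, then vacuum filtration and scintillation counting. Ki from concentration-response displacement.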

[11] = Solubility in 0.9% saline; format: physicochemical; outline: as §3
Adenosine receptor A3 = target: T6, Adenosine receptor A3 (Homo sapiens, UniProt P0DMS8); experiment: Displacement of [125I]ABA from human adenosine A3 receptor expressed in HEK cells; format: cell-based, HEK293
T6 sequence (P0DMS8 whole entry): T2 sequence (whole entry)
Outline: as §1, with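 “hA3. Radioligands: 0.3 nM (hA1) or 0.6 nM (hA3) 125I-ABA, 0.7 nM 125I-ZM241385, 0.5 nM A2B ligand.” for “hA3.”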

Adenosine receptor A1 [12] = target: T7, Adenosine receptor A1 (Rattus norvegicus, UniProt P25099); experiment: Displacement of [3H]CPX from rat brain cortex adenosine A1 receptor; outline: as §4
T7 sequence (P25099 whole entry): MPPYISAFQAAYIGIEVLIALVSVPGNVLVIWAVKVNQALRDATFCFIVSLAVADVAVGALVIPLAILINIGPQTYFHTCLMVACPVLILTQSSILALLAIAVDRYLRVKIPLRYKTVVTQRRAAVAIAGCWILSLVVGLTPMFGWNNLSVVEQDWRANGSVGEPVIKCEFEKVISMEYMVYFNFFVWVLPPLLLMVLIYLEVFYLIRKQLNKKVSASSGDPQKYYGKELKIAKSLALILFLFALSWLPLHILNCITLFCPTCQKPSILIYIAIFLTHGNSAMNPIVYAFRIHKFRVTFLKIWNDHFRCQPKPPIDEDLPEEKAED

[13] = Solubility in octanol; format: physicochemical; outline: as §3
[14] = Solubility in 5% dextrose in water; format: physicochemical; outline: as §3
Adenosine receptor A2b = target: T8, Adenosine receptor A2b (Homo sapiens, UniProt P29275); experiment: Displacement of [125I]3-(4-aminobenzyl)-8-phenyloxyacetate-1-propyl-xanthine from human adenosine A2B receptor expressed in HEK cells; format: cell-based, HEK293; outline: as §1
T8 sequence (P29275 whole entry): T4 sequence (whole entry)

T3 sequence (P29274 whole entry): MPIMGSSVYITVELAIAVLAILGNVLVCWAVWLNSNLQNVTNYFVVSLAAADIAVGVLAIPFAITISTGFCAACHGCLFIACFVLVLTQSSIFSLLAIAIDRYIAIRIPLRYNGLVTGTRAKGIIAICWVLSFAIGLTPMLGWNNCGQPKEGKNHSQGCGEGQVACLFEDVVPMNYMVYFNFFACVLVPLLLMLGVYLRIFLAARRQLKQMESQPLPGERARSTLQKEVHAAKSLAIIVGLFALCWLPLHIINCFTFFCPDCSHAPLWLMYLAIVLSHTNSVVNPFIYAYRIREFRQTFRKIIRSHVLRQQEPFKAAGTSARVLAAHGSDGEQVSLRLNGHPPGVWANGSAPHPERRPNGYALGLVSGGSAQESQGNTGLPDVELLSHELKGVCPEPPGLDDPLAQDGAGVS
Sequence of Adenosine receptors; A1 & A2a (Homo sapiens) (P29274 whole entry, looked up, one chain of several): as the sequence (P29274 whole entry) above
Sequence of Adenosine receptor A2a (Rattus norvegicus, UniProt P30543) (P30543 whole entry): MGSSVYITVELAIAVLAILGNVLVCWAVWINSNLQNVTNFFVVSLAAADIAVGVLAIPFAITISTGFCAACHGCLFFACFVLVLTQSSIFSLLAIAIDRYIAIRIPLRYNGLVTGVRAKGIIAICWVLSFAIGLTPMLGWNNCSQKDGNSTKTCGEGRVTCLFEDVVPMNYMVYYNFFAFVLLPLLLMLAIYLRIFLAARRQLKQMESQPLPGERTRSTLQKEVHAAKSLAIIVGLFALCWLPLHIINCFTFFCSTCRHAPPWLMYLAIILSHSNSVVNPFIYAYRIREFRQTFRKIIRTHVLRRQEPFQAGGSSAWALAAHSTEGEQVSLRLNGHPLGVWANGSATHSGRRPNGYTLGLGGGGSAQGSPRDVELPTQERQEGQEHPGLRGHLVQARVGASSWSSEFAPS

Row | Structure (SMILES) | Ki (Adenosine receptor A1 [1]) [nM] | Activity [2] [%] | Ki (Adenosine receptor A2a [3]) [nM] | Ratio Ki [4] | Activity [5] [%] | Activity (Adenosine receptor A2a [6]) [%] | Activity [7] [%] | further results
1 | CCCn1c(=O)c2nc([C@H]3CC[C@H](C(=O)O)CC3)[nH]c2n(CCC)c1=O | – | 88 | – | – | 69 | 75 | 31 | –
2 | CCCn1c(=O)c2nc([C@H]3CC[C@H](NC(=O)OCc4ccccc4)CC3)[nH]c2n(CCC)c1=O | – | 86 | – | 27 | 24 | – | – | –
3 | CCCn1c(=O)c2nc([C@H]3CC[C@H](COCc4ccccc4)CC3)[nH]c2n(CCC)c1=O | 171 | 95 | 2720 | 16 | 28 | – | – | –
4 | CCCn1c(=O)c2[nH]c([C@H]3CC4C[C@@H]3[C@H]3O[C@@H]43)nc2n(CCC)c1=O | 12 | – | – | – | – | – | – | solubility [8]: 460 µg/mL (≈ 1340 µM); solubility [9]: 85300 µg/mL (≈ 248000 µM); Ki (Adenosine receptor A2a [10]): 1250 nM; solubility [11]: 430 µg/mL (≈ 1250 µM); Ki (Adenosine receptor A3): 4810 nM; Ki (Adenosine receptor A1 [12]): 0.7 nM; solubility [13]: 4600 µg/mL (≈ 13400 µM); solubility [14]: 250 µg/mL (≈ 726 µM)
5 | CCCn1c(=O)c2nc([C@H]3CC[C@H](CO)CC3)[nH]c2n(CCC)c1=O | – | 77 | – | 8 | 18 | – | – | –

Now from value to compound, other results behind:

Row | Ki (Adenosine receptor A1 [1]) [nM] | Activity [2] [%] | Ki (Adenosine receptor A2a [3]) [nM] | Ratio Ki [4] | Activity [5] [%] | Activity (Adenosine receptor A2a [6]) [%] | Activity [7] [%] | Structure (SMILES) | further results
6 | 6 | 79 | 132 | 22 | 3 | – | – | CCCn1c(=O)c2nc([C@]34CC[C@](C(=O)NCCN(C)C)(CC3)CC4)[nH]c2n(CCC)c1=O | –
7 | – | 100 | – | – | 100 | 79 | 25 | CCCCC[C@]12CC[C@](c3nc4c(=O)n(CCC)c(=O)n(CCC)c4[nH]3)(CC1)CC2 | –
8 | 9 | – | 912 | – | – | – | – | CCCn1c(=O)c2[nH]c([C@]34CC[C@](C(=O)OC)(CC3)CC4)nc2n(CCC)c1=O | –
9 | 46 | 93 | 2260 | 49 | 11 | – | – | CCCCNC(=O)[C@H]1CC[C@H](c2nc3c(=O)n(CCC)c(=O)n(CCC)c3[nH]2)CC1 | –
10 | – | 100 | – | – | 38 | 92 | 45 | CCCn1c(=O)c2nc([C@H]3CC[C@H](NC(C)=O)CC3)[nH]c2n(CCC)c1=O | –
11 | – | 100 | – | – | 46 | 63 | 60 | CCCn1c(=O)c2nc([C@H]3CC[C@@H](NC(C)=O)CC3)[nH]c2n(CCC)c1=O | –
12 | 49 | 70 | 7880 | 161 | 53 | – | – | CCCn1c(=O)c2nc([C@]34CC[C@](C(=O)NCC(=O)O)(CC3)CC4)[nH]c2n(CCC)c1=O | –
13 | 112 | 88 | > 10000 | > 89 | – | – | – | CCCn1c(=O)c2nc([C@]34CC[C@](C(=O)N(C)CC(=O)OC)(CC3)CC4)[nH]c2n(CCC)c1=O | Ki (Adenosine receptor A2b): 296 nM
